Source: ChEMBL document CHEMBL1138744, “In vitro cytotoxic activities of 2-alkyl-4,6-diheteroalkyl-1,3,5-triazines: new molecules in anticancer research” (J Med Chem, 2004)

Experiments:
Format in all cases: functional, cell-based
[1] = tested on: HCT-116; assay: Cytotoxic activity of compound towards human cancer cell line HCT116 (colon cancer)
How it was run: (§1)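 Compounds first passed a one-dose primary assay on three cell lines, then were tested on a 60-line human tumour panel. Dose–response curves gave growth-inhibition values (IG50, μM). For each compound, only the most sensitive of the 60 lines was reported.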

[2] = tested on: HL-60; assay: Cytotoxic activity of compound towards human HL60 cell line after 72 hr of administration; conditions: HL-60, 72 h
[3] = tested on: C6; assay: Cytotoxic activity of compound towards […] cell line after 48 hr of administration; conditions: Rattus norvegicus, C6, 48 h
[4] = tested on: L1210; assay: Cytotoxic activity of compound towards human L1210 cell line after 72 hr of administration; conditions: Mus musculus, L1210, 72 h
[5] = tested on: SR; assay: Cytotoxic activity of compound towards human cancer cell line SR (leukemia); how it was run: as §1
[6] = tested on: C6; assay: Cytotoxic activity of compound towards […] cell line after 72 hr of administration; conditions: Rattus norvegicus, C6, 72 h
[7] = tested on: L1210; assay: Cytotoxic activity of compound towards human leukemia L1210 cell line after 48 hr of administration; conditions: Mus musculus, L1210, 48 h
[8] = tested on: HL-60; assay: Cytotoxic activity of compound towards human HL60 cell line after 48 hr of administration; conditions: HL-60, 48 h
[9] = tested on: HL-60; assay: Cytotoxic activity of compound towards human HL60 cell line after 48 hr of administration; NE= No effect
[10] = tested on: L1210; assay: Cytotoxic activity of compound towards human L1210 cell line after 72 hr of administration; NE= No effect
[11] = tested on: L1210; assay: Cytotoxic activity of compound towards […] cell line after 48 hr of administration; NE= No effect
[12] = tested on: C6; assay: Cytotoxic activity of compound towards […] cell line after 72 hr of administration; NE= No effect
[13] = tested on: HL-60; assay: Cytotoxic activity of compound towards human HL60 cell line after 72 hr of administration; NE= No effect
[14] = tested on: OVCAR-4; assay: Cytotoxic activity of compound towards human cancer cell line OVCAR-4 (ovarian cancer); how it was run: as §1
[15] = tested on: CAKI-1; assay: Cytotoxic activity of compound towards human cancer cell line CAKI-1 (renal cancer); how it was run: as §1
[16] = tested on: HOP-62; assay: Cytotoxic activity of compound towards human cancer cell line HOP-62 (lung cancer); how it was run: as §1
[17] = tested on: LOX IMVI; assay: Cytotoxic activity of compound towards human cancer cell line LOX IMVI (melanoma); how it was run: as §1
[18] = Cytotoxic activity of compound towards human L1210 cell line after 72 hr of administration; a is No cytotoxic effect

| Compound | IC50 [2] [µM] | IC50 [3] [µM] | IC50 [4] [µM] | IC50 [6] [µM] | IC50 [7] [µM] | IC50 [8] [µM] | further results |
| --- | --- | --- | --- | --- | --- | --- | --- |
| COc1nc(C#CC2CCCCC2)nc(OC)n1 | – | – | – | – | – | – | IC50 [1]: 0.4 µM |
| COc1ccc(Oc2nc(C#CC(C)(C)O)nc(Oc3ccc(OC)cc3)n2)cc1 | 36.3 | > 10000 | 14.1 | > 10000 | 11 | 17 | IC50 [5]: 0.63 µM |
| CC(C)(C)C#Cc1nc(N(CCO)CCO)nc(N(CCO)CCO)n1 | – | 3390 | – | – | – | – | IC50 [9]: Not Active; IC50 [10]: Not Active; IC50 [11]: Not Active; IC50 [12]: Not Active; IC50 [13]: Not Active |
| COc1nc(C#CC2(O)CCCCC2)nc(OC)n1 | – | – | – | – | – | – | IC50 [14]: 1.86 µM |
| CC[C@H](C)Cc1nc(N2CCOCC2)nc(N2CCOCC2)n1 | 141 | 575 | 57.5 | 240 | 141 | 219 | – |
| CC(C)(C)C#Cc1nc(N2CCOCC2)nc(N2CCOCC2)n1 | 389 | 6610 | 120 | – | 182 | 182 | IC50 [12]: Not Active |
| COc1nc(OC)nc(OC)n1 | 339 | – | – | – | – | 302 | – |
| COc1ccc(Oc2nc(Oc3ccc(OC)cc3)nc(Oc3ccc(OC)cc3)n2)cc1 | 52.5 | – | – | – | – | 70.8 | – |
| COc1nc(C#CC(C)(C)C)nc(OC)n1 | 7.08 | 16.6 | 9.12 | 16.6 | 12 | 7.08 | IC50 [5]: 5.25 µM |
| COc1nc(OC)nc(-c2cccc(F)c2)n1 | – | – | – | – | – | – | IC50 [15]: < 0.01 µM |
| CCC(O)C#Cc1nc(OC)nc(OC)n1 (stereo not given) | – | – | – | – | – | – | IC50 [16]: 4.9 µM |
| COc1nc(C#CC(C)(C)O)nc(OC)n1 | 15.1 | 16.2 | 12.9 | 15.1 | 14.1 | 15.8 | – |
| COc1nc(C#CCCCC#N)nc(OC)n1 | – | – | – | – | – | – | GI50 [17]: 2.09 µM |
| COc1ccc(Nc2nc(C#CC(C)(C)C)nc(Nc3ccc(OC)cc3)n2)cc1 | 575 | > 10000 | – | > 10000 | – | 589 | IC50 [18]: No effect; IC50 [11]: Not Active |
| C1CN(c2nc(N3CCOCC3)nc(N3CCOCC3)n2)CCO1 | 100 | 151 | 110 | 288 | 151 | 129 | – |
| CC(C)c1nc(N2CCOCC2)nc(N2CCOCC2)n1 | 200 | 141 | 67.6 | 490 | 93.3 | 87.1 | – |
